Results gathered from unrelated publications.
Each line is one published result; the experiments were not run side by side.

Compound | tested on | test | test system | conditions | measurement | result
Oc1c(Br)cc(Cl)c2cccnc12 |  |  | Sprague-Dawley rat, plasma | oral, 20 mg/kg | Vd/F | 39.9 L/kg
COC[C@@H](Cc1ccc(OC)c(OC)c1)[C@@H](COC)Cc1ccc(OC)c(OC)c1 | Huh7.5 | cell growth or viability, MTT |  |  | CC50 | 5 mM
O=C(Nc1cncc(-c2nc3ccccc3o2)c1)c1cc([N+](=O)[O-])c(N2CCNCC2)cc1Cl |  | metabolic stability | CD-1 mouse, liver microsomes | 1 µM, 1 h, pH 7.4 | scaled CLint | 0.6 L/h/kg
CCn1cnc2c(=O)[nH]c(N)nc21.NCCNCCN.[Pt+2] | CCRF-CEM | cell growth or viability, WST-1 |  |  | IC50 | > 0.1 mM
CN1CCN(c2nc(-c3ccccn3)nc3ccccc23)CC1 |  | metabolic stability | mouse, liver microsomes |  | microsomal CLint | 19 µL/min/mg
COc1ccc(CC(CC(=O)O)C(=O)O)cc1OC (stereo not drawn) | Huh7.5 | cell growth or viability, MTT |  |  | CC50 | > 5 mM
Fc1ccc(Nc2nc(-c3ccccn3)nc3ccccc23)cc1 |  | metabolic stability | mouse, liver microsomes |  | microsomal CLint | 138 µL/min/mg
O=C(Nc1cccc(-c2ncco2)c1)c1cc([N+](=O)[O-])c(F)cc1F |  | metabolic stability | CD-1 mouse, liver microsomes | 1 µM, 1 h, pH 7.4 | scaled CLint | 132 L/h/kg
NC(=O)c1cnc2[nH]ccc2c1N[C@@H]1[C@@H]2CC3C[C@H]1C[C@@](O)(C3)C2 | ATP-binding cassette sub-family C member 4 (ABCC4, Homo sapiens, UniProt O15439) | transporter uptake, inhibitor, radiometric | Sf9 | 100 µM, 5 min, pH 7, cell membranes | inhibition | < 50%
